From PubChem BioAssay
The list is not random: actives were taken first. Their share in the collection is about 1.2%.
Tn6 DDE FP: DD(E)-Tn6 binding inhibition, primary FP screen | Fibrin DD(E) TRITC-Tn6 fluorescence polarization displacement | inhibition, % at 8.3 µM | hit rate 0.21% among 370,000;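 active = inhibition above a per-campaign cutoff: mean of compounds within control limits plus 3 SD, cut at about 15% in these data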
Target sequence (P02675 whole entry, looked up): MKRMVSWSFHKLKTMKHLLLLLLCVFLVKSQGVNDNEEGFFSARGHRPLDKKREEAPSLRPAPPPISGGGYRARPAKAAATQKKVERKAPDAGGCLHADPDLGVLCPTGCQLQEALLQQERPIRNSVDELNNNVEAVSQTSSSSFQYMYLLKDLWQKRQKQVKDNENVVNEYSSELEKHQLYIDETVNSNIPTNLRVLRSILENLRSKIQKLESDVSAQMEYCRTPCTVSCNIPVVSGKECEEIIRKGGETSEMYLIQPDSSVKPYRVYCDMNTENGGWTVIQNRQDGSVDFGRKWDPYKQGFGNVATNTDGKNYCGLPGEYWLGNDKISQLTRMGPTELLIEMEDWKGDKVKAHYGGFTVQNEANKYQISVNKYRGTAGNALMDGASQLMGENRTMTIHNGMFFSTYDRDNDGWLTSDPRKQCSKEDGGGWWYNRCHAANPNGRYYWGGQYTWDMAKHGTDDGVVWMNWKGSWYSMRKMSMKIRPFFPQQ
DDE Tn7 FP inh: DD(E)-Tn7 binding inhibition, primary FP screen | P02675 | FP displacement of FITC-Tn7 peptide from fibrin DD(E); 0% = median of compound wells per plate | inhibition, % at 8.3 µM | hit rate 0.13% among 370,000 | AID 720508;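 active = inhibition above the mean of compounds falling within the control limits plus 3 SD of them, cut at about 14% in these data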
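Assay system: Fibrin-DD(E) protein isolated from polymerized human fibrin clots; read-out basis: percent inhibition; medium: Tris/NaCl/CaCl2 buffer, pH 7.8; signal: FP measurement; incubation: 10 min plus 3 h, room temperature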
CRFBP-R2 block: blocks CRF-induced signaling of the CRF-BP/CRF-R2 complex; AID 588475; hit rate 0.59% among 350,000; HEK293 CRF-R2/CRF-BP, CRF-induced calcium fluorescence; inhibition, % at 11.8 µM;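 active = inhibition of the ligand-induced calcium signal above about 50% at the single tested concentration, limit read from the data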
CRFR2-BP ag: agonists of human CRF-binding protein/CRF-R2 receptor complex; activation, % at 13.2 µM; hit rate 0.46% among 350,000; HEK293 CRF-R2/CRF-BP, calcium dye fluorescence (FLIPR); percent of saturating CRF peptide response;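 active = activation of at least 50%, plus an integration ratio under a set limit after plate pattern correction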
Of the large screens only hits and unclear results are named; the others gave an inactive call.

CCn1c(Cc2ccccc2)nnc1SCC(=O)c1cccc([N+](=O)[O-])c1	none
CCCn1c(=O)c(C(=O)NNC(=O)c2ccccc2[N+](=O)[O-])c(O)c2ccccc21	none (no result: CRFBP-R2 block, CRFR2-BP ag)
O=C1CCC2(CCC(c3ccccc3)CC2)N1CCO (stereo not drawn)	none (no result: CRFBP-R2 block, CRFR2-BP ag)
COC(=O)c1cc2occc2n1CC(=O)Nc1ccc(OC)c(OC)c1OC	none
COc1ccc(OC)c(S(=O)(=O)N2c3ccccc3CC2C)c1 (stereo not drawn)	CRFBP-R2 block 53
COc1cc(C(=O)NNC(=S)NC(=O)c2ccccc2C)cc(OC)c1OC	none
Nc1nc2cc3c(cc2cc1C(=O)NCc1cccnc1)OCO3	none (no result: CRFBP-R2 block, CRFR2-BP ag)
Nc1ncnc(Oc2cccc3cccnc23)c1[N+](=O)[O-]	none
COC(=O)c1ccc2c(c1)C(=O)/C(=C/c1ccc(C)cc1)O2	none
CN1CCc2c(sc(NC(=O)c3ccc(S(=O)(=O)N4CCc5ccccc54)cc3)c2C(N)=O)C1	none (no result: CRFBP-R2 block, CRFR2-BP ag)
CC1Sc2ccc(S(=O)(=O)N3CCC(C(=O)NCCc4ccccc4)CC3)cc2NC1=O (stereo not drawn)	none
Nc1nn2c(-c3ccccc3)cc(=O)[nH]c2c1N=Nc1ccc(Br)cc1	CRFBP-R2 block 73.3
CC(=O)N1CCOc2ccc(S(=O)(=O)N3CCC(C(=O)NCc4ccc(C)cc4)CC3)cc21	CRFBP-R2 block 53
COC(=O)C(NC(=O)c1ccc(F)cc1)(Nc1ncc(S(=O)(=O)c2ccc([N+](=O)[O-])cc2)s1)C(F)(F)F (stereo not drawn)	CRFBP-R2 block 58
CN(C)c1nc(NCc2ccccc2)nc(SCC(=O)Nc2ccccc2Cl)n1	CRFBP-R2 block 58
C=CCOC(=O)C1=C(C)NC2(O)c3ccccc3C(=O)C12O (stereo not drawn)	CRFBP-R2 block 69
O=S1(=O)c2ccccc2-c2c(nnn2CC2CCCCC2)CN1C1CC1	none (no result: CRFBP-R2 block, CRFR2-BP ag)
Nc1nc(-c2ccccc2)c(-c2ccccc2)n1N	none
O=C(COc1ccccc1C(=O)c1cnn(-c2ccccc2)c1)Nc1ccc2ccccc2c1	CRFBP-R2 block 141
COc1ccc(-c2oc3ccc(-c4cc(OC)c(OC)c(OC)c4)cc3c2-c2ccc(OC)cc2)cc1	none
COc1c2c(c(OC)c3ccccc13)[C@@]1(OC2)O[C@H](CCO)C[C@H](O)[C@H]1O	CRFBP-R2 block 101.3
CCOC(=O)c1cn2nc(Oc3cccc(F)c3)ccc2n1	CRFBP-R2 block 62
COc1ccc(CCN2C(=O)CC(Cc3ccccc3)C2=O)cc1OC (stereo not drawn)	CRFBP-R2 block 79
CCCN1CCS(=O)(=O)N(Cc2cn(Cc3ccc(F)cc3)nn2)C(C(=O)OC)C1 (stereo not drawn)	none (no result: CRFBP-R2 block, CRFR2-BP ag)
Cc1ccccc1C(=O)N1c2ccccc2OCC1C(C)(C)C (stereo not drawn)	none
Cc1ccc(-n2c(Cl)c(Cl)[nH]c(=O)c2=O)cc1	CRFBP-R2 block 51
COc1ccc(NC(=O)CSc2nnc(-c3cccs3)o2)cc1Cl	none (no result: CRFBP-R2 block, CRFR2-BP ag)
CN1/C(=C\C=O)C(C)(C)c2ccccc21	none
O=C(NCc1ccncc1)c1cc(F)c(F)cc1Cl	CRFBP-R2 block 60
Cc1ccc(NC(=S)N(CCN(C)C)Cc2cc3cc(C)cc(C)c3[nH]c2=O)cc1	none
Cc1cc(C)n(CCC(=O)N=Nc2c(O)[nH]c3ccc(Br)cc23)n1	CRFBP-R2 block 93.4
C=C1C(=O)OCC2C(C(=O)O)=CC3C(C)C(C)=CC123 (stereo not drawn)	none
CCOc1ccc(S(=O)(=O)N2CCN(Cc3ccc4c(c3)OCO4)CC2)cc1OCC	none
O=C(Nc1ccc(Cc2ccncc2)cc1)c1cc(F)c(F)cc1Cl	none
CC(=O)N1CCc2cc(S(=O)(=O)NC3CCN(C(=O)OCc4ccccc4)CC3)ccc21	none (no result: CRFBP-R2 block, CRFR2-BP ag)
O=C(NC1CCCCC1)c1cccc2c1C(=O)c1ccc(N3CCCC3)cc1S2(=O)=O	none
O=C(Nc1ccccc1N1CCCC1)C1CCN(C(=O)c2ccc(Cl)cc2)CC1	none
COc1ccc(CCN2C(=O)CC(Cc3ccc(Br)cc3)C2=O)cc1OC (stereo not drawn)	none
CCCCCCCCNS(=O)(=O)CCNCc1ccc(OC)cc1	CRFBP-R2 block 115
CCC(C)NC(=O)Cn1cnc2sc(C)c(S(=O)(=O)N3CCN(c4ccccc4OC)CC3)c2c1=O (stereo not drawn)	none
Cc1ccc(N/C(N)=N/c2nc(C)cc(C)n2)cc1	CRFR2-BP ag 55
CCCN1CCc2c(sc(NC(=O)c3ccc(S(=O)(=O)N4CCN(C(=O)OCC)CC4)cc3)c2C(N)=O)C1	CRFR2-BP ag 108
O=C(c1cc2nc(-c3ccccc3)cc(C(F)(F)F)n2n1)N1CCOCC1	none (no result: Tn6 DDE FP, DDE Tn7 FP inh)
CCCOc1ccccc1OCC(=O)Nc1cccc(S(=O)(=O)NC2=NCCC2)c1	none
COc1cc2c(cc1[N+](=O)[O-])-c1ccc([N+](=O)[O-])cc1C2	none (no result: CRFBP-R2 block, CRFR2-BP ag)
COc1ccc(C)cc1NC(=O)c1ccccc1NS(=O)(=O)c1ccc(Cl)s1	CRFBP-R2 block 65
Cc1cccn2c(=O)c3cc(C(=O)NCc4ccco4)c(=N)n(C4CCCCC4)c3nc12	CRFBP-R2 block 54.4 (no result: Tn6 DDE FP, DDE Tn7 FP inh)
Cc1ccc(N(CC(=O)NCc2ccc(F)cc2)S(=O)(=O)c2c(C)nn(C)c2C)cc1	none
Cc1ccccc1Oc1cc(NC(=O)CCCn2nc(C)c([N+](=O)[O-])c2C)cc([N+](=O)[O-])c1	CRFBP-R2 block 50.8
Cc1ccc([C@@H]2CC=C(C(=O)O)[C@H](c3ccccc3)N2S(=O)(=O)c2ccc(C)cc2)cc1	none
O=c1c2cc3cccnc3nc2ncn1Cc1cccs1	none (no result: CRFBP-R2 block, CRFR2-BP ag)
COc1ccc(C(CCN2CCCCC2)c2c(OC)cc(OC)c3c(-c4ccccc4)cc(=O)oc23)cc1 (stereo not drawn)	CRFR2-BP ag 59.2
O=[N+]([O-])c1cc(Cl)cc(/C=N/Nc2nc3ccccc3s2)c1O	CRFBP-R2 block 82
N#C/C(=C\c1ccc(-c2ccc(C(=O)O)cc2)o1)c1nc2ccccc2[nH]1	CRFR2-BP ag 140.8
CC1=Nc2ccccc2/C1=C\c1nc(-c2ccc(C(F)(F)F)cc2)oc1O	CRFR2-BP ag 121
O=C(NCCCO)C(=O)Nc1cc2c3c(c1)CCN3C(=O)CC2	CRFBP-R2 block 78.0
Cc1ccc(CN2CCN(C3CCOCC3)CC2CCO)cc1 (stereo not drawn)	CRFBP-R2 block 80
CSc1nc2cc(Cl)ccc2s1	CRFBP-R2 block 52
CCOc1ccc(S(=O)(=O)Nc2nc3ccccc3nc2Nc2ccc(N3CCOCC3)cc2)cc1	CRFR2-BP ag 77
Cn1nccc1C(=O)Nc1sc2c(c1C(N)=O)CCCC2	none
c1ccc(-c2cnn3c(-c4ccccc4)c(-c4ccccc4)nc3n2)cc1	CRFR2-BP ag 220
Cc1ccc(OCn2c(=O)sc3ccccc32)cc1	CRFBP-R2 block 55 (no result: Tn6 DDE FP, DDE Tn7 FP inh)
COC(=O)CN1C(=O)Nc2ccc(Br)cc2C1c1ccccc1 (stereo not drawn)	none
COC(=O)C(OC(=O)c1ccccc1)C(C)Br (stereo not drawn)	CRFBP-R2 block 63
CC1(C)CC(=O)C(=Cc2cn(CCC#N)nc2-c2ccc(Cl)cc2)C(=O)C1	none
COc1cccc(NC(=O)Nc2nc(SC)ns2)c1	none
CCOC(=O)c1cccc(NC(=O)CN(C)S(=O)(=O)c2ccco2)c1	none (no result: CRFBP-R2 block, CRFR2-BP ag)
